Screens (PubChem)
Only some compounds are listed: those with a hit (about 2% of all), similar ones and a draw of the others.
PglD inh: C. jejuni PglD acetyltransferase inhibitors, primary screen, biochemical, DTNB colorimetric, single point; UDP-N-acetylbacillosamine N-acetyltransferase PglD (Campylobacter jejuni); purified PglD enzyme, DTNB colorimetric CoA detection; inhibition, % at 12.5 µM; actives 0.098% (n = 360,000); in the data active = inhibition above about 16%, passing the limit was not always enough
Xi reactivation: activators of inactive X chromosome reactivation, primary screen, imaging, XiGFP fibroblasts, GFP high-content imaging, set 2; activation, % at 7.58 µM; actives 0.055% (n = 360,000); AID 743238, 2013; XiGFP mouse fibroblasts, % GFP-positive cells imaging, 3 d; cells co-treated with 5-aza-dC sensitizer; scaled so ellipticine positive control = 100%;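 active = mean normalized replicate activation at least 10% and every replicate at or above 10%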;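 also: 0% = median of on-plate neutral control wells and 100% = ellipticine 6 µM median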
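Material: SV40-immortalized XiGFP fibroblast cells, line 68-5-11 | Buffer or medium: DMEM containing 5-aza-dC | Dosing: One concentration, pinned | Times: 3 d treatment, 15 min room-temperature fixation | Controls: Ellipticine 6 µM positive control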
RAD54 branch: inhibitors of human RAD54 branch migration, primary screen, biochemical, fluorescence, single point; inhibition, % at 10.4 µM; actives 0.14% (n = 360,000); DNA repair and recombination protein RAD54-like (Homo sapiens), Q92698; RAD54 Holliday junction branch migration, FAM/BHQ fluorescence;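 active = mean normalized replicate activity at least 40 and at least half of replicates scoring 40 or more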;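 also: 0% = median of neutral control wells and 100% = median of positive control wells; inhibitors cause a drop in the FAM fluorescence signal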
E-sel inducer: E-selectin induction in HUVECs, primary screen, imaging, HUVEC, immunofluorescence imaging, single point; activation, % at 7.58 µM; actives 0.37% (n = 260,000); normalized: neutral wells 0, TNF-alpha wells 100;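 active = mean E-selectin-positive cell signal at least 10% of the positive control, reached in at least 60% of replicates, without over 20% cell loss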
Target sequence (P16581 whole entry, looked up): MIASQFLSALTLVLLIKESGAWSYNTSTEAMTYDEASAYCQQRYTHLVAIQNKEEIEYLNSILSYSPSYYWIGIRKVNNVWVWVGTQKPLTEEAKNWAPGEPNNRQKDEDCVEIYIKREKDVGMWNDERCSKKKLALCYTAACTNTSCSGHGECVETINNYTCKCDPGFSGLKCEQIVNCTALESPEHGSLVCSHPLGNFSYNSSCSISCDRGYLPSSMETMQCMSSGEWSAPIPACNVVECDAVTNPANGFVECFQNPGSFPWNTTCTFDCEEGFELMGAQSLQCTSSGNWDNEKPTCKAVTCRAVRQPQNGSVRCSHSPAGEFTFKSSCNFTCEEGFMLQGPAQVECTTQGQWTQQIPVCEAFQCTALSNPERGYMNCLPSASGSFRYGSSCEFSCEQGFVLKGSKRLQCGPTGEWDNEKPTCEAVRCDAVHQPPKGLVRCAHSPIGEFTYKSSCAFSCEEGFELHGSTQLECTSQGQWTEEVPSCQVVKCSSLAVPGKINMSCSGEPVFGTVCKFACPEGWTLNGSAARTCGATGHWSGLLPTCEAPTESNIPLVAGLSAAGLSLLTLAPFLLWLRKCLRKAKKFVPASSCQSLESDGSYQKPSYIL
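Test system: HUVEC | Signal: Immunofluorescence imaging | Read-out: Percent E-selectin-positive cells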
Ecoli rRNA inh: reduced GFP signal of wild-type E. coli, primary screen, bacterial rRNA inhibitor project, GFP/RFP fluorescence, OD600, single point; E. coli WT GFP vs humanized-ribosome RFP mutants, 24 h; active compounds read low; DMSO median 0, no signal -100; actives 1.6% (n = 350,000); GFP signal change (wild-type ribosome), % (no concentration beside the values);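 active = significant combined selectivity score with lowered wild-type GFP, culture density cut under 30%, mutant RFP and density less affected; inactive = any of these conditions unmet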
RAD52 inh: RAD52 DNA annealing inhibitors, primary screen, biochemical, FRET, single point, set 2. DNA repair protein RAD52 homolog (Homo sapiens), P43351. recombinant RAD52 DNA annealing, FRET fluorescence. inhibition, % at 18.7 µM. actives 0.46% (n = 360,000). AID 651710, 2012;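 active = every replicate showing at least 50% inhibition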
Numbers without * were called inactive.

Cc1[nH]n(C2=NCCS2)c(=O)c1N=Nc1cccc(C(F)(F)F)c1 was read as Xi reactivation 0, Ecoli rRNA inh -25* and RAD52 inh -24.
CCC(=O)N(C)C[C@H]1Oc2cc(C#Cc3ccccn3)ccc2S(=O)(=O)N([C@@H](C)CO)C[C@@H]1C was read as PglD inh -1, Xi reactivation 0, RAD54 branch -5, E-sel inducer 0, Ecoli rRNA inh -3 and RAD52 inh -26.
O=C(Cc1csc(-c2ccccc2)n1)Nc1ccc(C(F)(F)F)cc1 was read as PglD inh -1, Xi reactivation 0 and RAD54 branch 1.
For CCCC#Cc1cnc2c(c1)C(=O)N([C@@H](C)CO)C[C@@H](C)[C@H](CN(C)C)O2 the results were PglD inh -3, Xi reactivation -1, RAD54 branch 0, E-sel inducer 0, Ecoli rRNA inh 1 and RAD52 inh 18.
For CC(C)Cc1nnc(NS(=O)(=O)Cc2ccccc2)s1 the results were PglD inh 4 and RAD54 branch 7.
`C[C@@H]1CN([C@H](C)CO)C(=O)c2cc(NC(=O)NC3CCCCC3)ccc2O[C@@H]1CN(C)C(=O)Nc1cccc2ccccc12` gave PglD inh -2, Xi reactivation 0, RAD54 branch 11, E-sel inducer 0, Ecoli rRNA inh 1 and RAD52 inh -1.
`COc1ccc(Nc2nc3ccc(OC)cc3s2)cc1` gave Xi reactivation 0, Ecoli rRNA inh -26* and RAD52 inh 4.
For N#Cc1cc2ccc(N3CCOCC3)cc2cc1C#N the results were PglD inh -1, RAD54 branch 4, Ecoli rRNA inh -34* and RAD52 inh -15.
For N#C/C(=N\Nc1ccccc1)C(N)=S the results were PglD inh -10, Xi reactivation 0, RAD54 branch 4, Ecoli rRNA inh -34 and RAD52 inh -23.
Screening COc1ccc(CCNC(=O)Nc2nc(C(N)COCc3ccccc3)cs2)cc1OC (stereo unspecified) returned PglD inh 2, Xi reactivation 0, RAD54 branch 8, E-sel inducer -1, Ecoli rRNA inh -14* and RAD52 inh -20.
For O=[N+]([O-])c1cccc(-c2csc(N/N=C/c3cccc(O)c3)n2)c1 the results were Xi reactivation 0, Ecoli rRNA inh -42* and RAD52 inh -15.
`Cc1[nH]c(=O)c(C#N)cc1-c1ccncc1` gave PglD inh -1, Xi reactivation 0, RAD54 branch -5, E-sel inducer 58*, Ecoli rRNA inh -2 and RAD52 inh -15.
For CC1=CCC2C(=O)N(CCc3c[nH]c4ccccc34)C(=O)C2C1 (stereo unspecified) the results were PglD inh -9 and RAD54 branch 3.
Screening CC(=O)Oc1cccc(N2C(=O)c3cccc4c([N+](=O)[O-])ccc(c34)C2=O)c1 returned PglD inh -1, Xi reactivation 13*, RAD54 branch -7, Ecoli rRNA inh 78 and RAD52 inh -23.
Cc1ccc(CSCC(=O)Nc2ccc3c(c2)OCO3)cc1 was read as PglD inh 4, RAD54 branch 13, Ecoli rRNA inh -30* and RAD52 inh -7.
Screening Cc1ccccc1CN1CCN(C(=O)c2cccc3ccccc23)CC1 returned PglD inh -10, Xi reactivation 0, RAD54 branch -12, Ecoli rRNA inh -22* and RAD52 inh -5.
For CC(C)C(=O)Nc1ccc2c(c1)C(=O)N(C)[C@@H]1CC[C@H](CC(=O)NCc3cccc(F)c3)O[C@@H]1CO2 the results were PglD inh 2, Xi reactivation 0, RAD54 branch -1, E-sel inducer 0 and Ecoli rRNA inh -2.
For COC(=O)C(Cc1c[nH]c2ccccc12)NC(C)=O (stereo unspecified) the results were PglD inh -3 and RAD54 branch -13.
`C[C@H](CO)N1C[C@H](C)[C@H](CN(C)S(=O)(=O)c2ccc(Cl)cc2)Oc2c(NC(=O)c3ccncc3)cccc2C1=O` gave PglD inh -1, Xi reactivation 0, RAD54 branch 10, Ecoli rRNA inh -9 and RAD52 inh 2.
`O=C(Cc1c(F)cccc1Cl)OCC(=O)N1CCN(c2ccccc2)CC1` gave PglD inh -1, Xi reactivation 0, RAD54 branch -7, Ecoli rRNA inh -21* and RAD52 inh -17.
`CCC(=O)N1CC[C@H]2[C@@H]1c1cc(-c3cccc(F)c3)ccc1N(C)[C@H]2CO` gave PglD inh -6, Xi reactivation 0, RAD54 branch -14, E-sel inducer -1 and Ecoli rRNA inh -12.
For C[C@H](CO)N1C[C@H](C)[C@@H](CN(C)Cc2ccccc2)OCCCC[C@H](C)Oc2ccc(NS(=O)(=O)c3ccc(Cl)cc3)cc2C1=O the results were PglD inh 1, Xi reactivation 0, RAD54 branch 7, Ecoli rRNA inh -2 and RAD52 inh 35.
`N#Cc1cccnc1N1CCC(C(N)=O)CC1` gave Xi reactivation 0, E-sel inducer 70*, Ecoli rRNA inh 16 and RAD52 inh -7.
For O=Cc1ccccc1OCCN1CCCC1=O the results were PglD inh 6, Xi reactivation 0, RAD54 branch 1, E-sel inducer 0, Ecoli rRNA inh 5 and RAD52 inh -4.
